We go through two compounds from PMC2649372 (Biochemistry, 2008).

Each structure is given as a SMILES string. Where a chain is given by its changes, count along the chain named. Marks after values point to notes of the source that are not given here.

Holding throughout (experiment): Agonist-induced currents, voltage clamp electrophysiology in Xenopus oocytes
Common to all, as to type: cell-based

Test [1] concerns the target T1, E129H mutant 5-HT3 receptor (mouse 5-HT3A subunit) (Mus musculus, UniProt P23979, E129H).
T1 sequence (P23979 24-483 isoform P23979-2 E129H limits assumed): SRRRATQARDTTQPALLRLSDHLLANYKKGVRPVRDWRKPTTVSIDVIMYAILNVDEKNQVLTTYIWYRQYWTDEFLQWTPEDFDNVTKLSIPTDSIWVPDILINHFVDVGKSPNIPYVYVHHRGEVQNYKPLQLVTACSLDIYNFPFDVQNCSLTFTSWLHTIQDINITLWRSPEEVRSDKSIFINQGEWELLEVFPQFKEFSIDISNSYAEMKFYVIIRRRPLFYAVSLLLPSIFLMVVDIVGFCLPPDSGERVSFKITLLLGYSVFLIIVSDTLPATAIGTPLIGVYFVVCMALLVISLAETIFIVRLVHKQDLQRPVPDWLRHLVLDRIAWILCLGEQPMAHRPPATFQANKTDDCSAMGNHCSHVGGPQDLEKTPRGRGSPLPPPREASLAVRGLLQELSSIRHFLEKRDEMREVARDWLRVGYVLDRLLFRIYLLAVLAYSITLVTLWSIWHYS

For test [2], the target named is T2, N128A mutant 5-HT3 receptor (mouse 5-HT3A subunit) (Mus musculus, UniProt P23979, N128A).
T2 sequence (P23979 24-483 isoform P23979-2 N128A limits assumed): T1 sequence (P23979 24-483 isoform P23979-2 E129H limits assumed) with N105A, H106E
The following applies: N128A.

Test [3] has as its target T3, N128K mutant 5-HT3 receptor (mouse 5-HT3A subunit) (Mus musculus, UniProt P23979, N128K).
T3 sequence (P23979 24-489 N128K): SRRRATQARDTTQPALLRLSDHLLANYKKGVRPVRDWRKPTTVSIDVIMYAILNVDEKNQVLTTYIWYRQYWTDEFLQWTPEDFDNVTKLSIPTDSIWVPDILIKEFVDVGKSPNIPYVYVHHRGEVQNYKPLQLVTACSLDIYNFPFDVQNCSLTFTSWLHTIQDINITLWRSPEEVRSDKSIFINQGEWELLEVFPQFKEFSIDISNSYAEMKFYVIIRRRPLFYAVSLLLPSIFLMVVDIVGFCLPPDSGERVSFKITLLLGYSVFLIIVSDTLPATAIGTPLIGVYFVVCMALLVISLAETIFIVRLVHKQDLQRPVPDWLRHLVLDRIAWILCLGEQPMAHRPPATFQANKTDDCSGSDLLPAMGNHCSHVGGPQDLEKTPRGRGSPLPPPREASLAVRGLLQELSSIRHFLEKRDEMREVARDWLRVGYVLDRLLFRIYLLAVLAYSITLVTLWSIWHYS

For test [4], the target named is T4, WT 5-HT3 receptor (mouse 5-HT3A subunit) (Mus musculus, UniProt P23979).
T4 sequence (P23979 24-483 isoform P23979-2 limits assumed): T1 sequence (P23979 24-483 isoform P23979-2 E129H limits assumed) with H106E
Particulars: WT.

In test [5] the target is T5, E129-Nha mutant 5-HT3 receptor (mouse 5-HT3A subunit) (Mus musculus, UniProt Q6J1J7).
T5 sequence (Q6J1J7 24-483): T1 sequence (P23979 24-483 isoform P23979-2 E129H limits assumed) with H106E, F436L
The procedure, abridged:
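Mouse 5-HT3A receptor carrying Nha or Akp, introduced by nonsense suppression. Stage V-VI Xenopus oocytes were co-injected with 5 ng cRNA and 25 ng photodeprotected aminoacyl-tRNA. Controls received tRNA without an amino acid. At 24-72 h, agonist currents were recorded by two-electrode voltage clamp at -60 mV, 22-25 °C, in Ca-free ND96 (pH 7.5).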

Where [6] appears, read: oocytes, holding potential −60 mV.

In general, EC50 refers to the midpoint of the concentration-response curve. A word on the pEC50: it is the EC50 on a negative log10 scale, so that one unit is a factor of ten. With `NCCc1c[nH]c2ccc(O)cc12` [5-HT, 5-hydroxytryptamine], the “nH (Hill coefficient)” value is listed as 1.07 ± 0.24 ^b in test [1]; 1.34 ± 0.13 ^b in test [2]; 2.13 ± 0.38 in test [3]; 2.54 ± 0.15 in test [4]; 1.18 ± 0.12 ^b in test [5]. The compound also gave a concentration for a half-maximal effect (EC50) in test [5] of 3500 nM. The pEC50 in test [5] stood at 5.45 ± 0.04.
As to `N=C(N)NC(=N)Nc1cccc(Cl)c1` [mCPBG, m-chlorophenylbiguanide], the EC50 in test [1] worked out at 370 nM; in test [2] it was 1100 nM; in test [3], 3900 nM; in test [4] (setting [6]), 470 nM; in test [5], 560 nM. Further, the “nH (Hill coefficient)” value in test [1] is listed as 1.63 ± 0.20; in test [2] it was 1.33 ± 0.08; in test [3] it was 1.43 ± 0.16; in test [4], 2.03 ± 0.23; in test [5], 1.91 ± 0.60. The negative-log EC50 (pEC50) in test [1] is listed as 6.43 ± 0.04; in test [2] it was 5.95 ± 0.02; in test [3], 5.41 ± 0.03 ^b; in test [4] (setting [6]), 6.33 ± 0.02; in test [5], 6.25 ± 0.07.
